Series [1] relates to Zika virus. In words: Antiviral activity against ZIKV MR766 infected in human A549 cells assessed as reduction in viral replication pretreated with virus for 1 hr followed by infection of cells with compound treated-virus for 30 hrs by focus reduction assay. It is filed as functional, organism-based. Conditions: for EC90: time 31 hrs. In short, it runs like this:
(§1)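 Dose-response: serial dilutions (100 to 0.13 μM) preincubated 1 h at 37 °C with virus (MOI 0.02), then added to cells for 20 h (USUV) or 30 h (ZIKV) in 2% FBS DMEM. Cells per well: Vero 1.2 × 10^4, A549 1.3 × 10^4, Huh7 1.6 × 10^4. Foci immunostained and counted. EC50/EC90 fitted by variable-slope sigmoidal curve, mean of three independent experiments.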

The nature of series [2]: Cytotoxicity against African green monkey Vero cells infected with USUV 3345 isolate Arb276 pretreated with virus for 1 hr followed by infection of cells with compound treated-virus for 20 hrs by MTS assay. Format: toxicity, cell-based. Conditions: chlorocebus sabaeus. A digest of the protocol:
(§2)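 MTS viability assay. Cells were treated under the same conditions as the antiviral assays. Absorbance was expressed as % of medium-only cells, and CC50 was derived from the curve. Seeding densities were 1.2 × 10^4/well for Vero, 1.3 × 10^4/well for A549 and 1.6 × 10^4/well for Huh7. DMEM with 2% FBS.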

The subject of series [3] is Zika virus. Briefly: Antiviral activity against ZIKV MR766 infected in African green monkey Vero cells assessed as viral growth inhibition at 0.13 to 100 uM treated immediately after viral infection for 30 hrs by time of addition assay. Format: functional, organism-based. The following applies: dose 0.13-100 µM. In short, it runs like this: (§3)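 Time-of-addition assay in Vero. Serial dilutions (100 to 0.13 μM) were added to cells 24 h or 2 h before infection, during the 2 h infection, or post-infection for 24 h (USUV) or 30 h (ZIKV). Cells were fixed in cold acetone-methanol (50:50) and infected cells detected by indirect immunostaining. EC50/EC90 came from variable-slope sigmoidal fits; mean of three independent experiments.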

Series [4] has as its system Zika virus. Briefly: Antiviral activity against ZIKV MR766 infected in African green monkey Vero cells assessed as reduction in plaque formation pretreated with virus for 1 hr followed by infection of cells with compound treated-virus for 2 hrs and further treatment of compound for 72 hrs by crystal violet staining based assay. Format: functional, organism-based. Conditions: time 75.0 hrs. In short, it runs like this: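 Plaque reduction assay. Vero cells were seeded 6 × 10^4/well. ZIKV (MOI 0.005) was preincubated with serial compound dilutions for 1 h at 37 °C, then adsorbed on cells for 2 h. After two washes, cells were overlaid with 1.2% methylcellulose in DMEM for 72 h, then fixed and stained with 0.1% crystal violet for 30 min. Plaques counted; EC50/EC90 from variable-slope sigmoidal fits.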

In series [5] the test system is Zika virus. Briefly: Antiviral activity against ZIKV MR766 infected in human Huh-7 cells assessed as reduction in viral replication pretreated with virus for 1 hr followed by infection of cells with compound treated-virus for 30 hrs by focus reduction assay. Format: functional, organism-based. Conditions: for EC50: MR766, Huh-7; for EC90: MR766, Huh-7, time 31 hrs. A digest of the protocol: as §1

Series [6] has as its system Usutu virus. Briefly: Antiviral activity against USUV 3345 isolate Arb276 infected in African green monkey Vero cells assessed as viral growth inhibition at 0.13 to 100 uM pretreated with cells 24 hrs prior to viral infection by time of addition assay. Format: functional, organism-based. Conditions: dose 0.13-100 µM. A digest of the protocol:
as §3

Series [7] relates to Zika virus. In words: Antiviral activity against ZIKV MR766 infected in African green monkey Vero cells assessed as viral growth inhibition at 0.13 to 100 uM pretreated with cells 2 hrs prior to viral infection by time of addition assay. Format: functional, organism-based. The following applies: dose 0.13-100 µM. A digest of the protocol:
as §3

Series [8] relates to Usutu virus. Briefly: Antiviral activity against USUV 3345 isolate Arb276 infected in African green monkey Vero cells assessed as titer reduction in viral progeny production at 15 uM treated for 2 hrs followed by virus removal and subsequent addition of medium containing compound measured after 48 hrs by focus reduction assay. Format: functional, organism-based. Conditions: time 50.0 hrs. In short, it runs like this: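 Vero cells seeded 6.5 × 10^4/well, exposed in duplicate for 2 h at 37 °C to virus (MOI 0.1) mixed with compound at 5 or 15 μM. After three washes, medium containing compound was added for 48 h. Supernatants were clarified and titred on Vero by focus reduction (USUV, FFU/ml) or plaque assay (ZIKV, PFU/ml). DMSO-matched infected controls; mean of three experiments.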

Series [9] concerns Zika virus. Briefly: Antiviral activity against ZIKV MR766 infected in African green monkey Vero cells assessed as reduction in viral replication pretreated with virus for 1 hr followed by infection of cells with compound treated-virus for 30 hrs by focus reduction assay. It is filed as functional, organism-based. Conditions: for EC90: time 31 hrs.
The nature of series [10]: Cytotoxicity against human Huh-7 cells infected with USUV 3345 isolate Arb276 pretreated with virus for 1 hr followed by infection of cells with compound treated-virus for 20 hrs by MTS assay. Format: toxicity, cell-based. A digest of the protocol: as §2
Series [11] has as its system Usutu virus. Briefly: Antiviral activity against USUV 3345 isolate Arb276 infected in human A549 cells assessed as reduction in viral replication pretreated with virus for 1 hr followed by infection of cells with compound treated-virus for 20 hrs by focus reduction assay. It is filed as functional, organism-based. Conditions: Usutu virus, 3345, A549; for EC90: time 21 hrs. A digest of the protocol:
as §1

Active and inactive are the calls of the source. No cut-off for these calls is given here.

With `O=C1[C@@H]2CCCN2[C@@H](c2ccc([C@H]3C[C@@H](O)[C@@H](CO)O3)cc2)N1c1ccc([N+](=O)[O-])cc1`, the EC50 turned out to be 3.95 µM with Zika virus [1], 2.26 µM in the series with Zika virus [5], 7.96 µM in the series on Zika virus [9] and 6.42 µM in the series on Usutu virus [11]. Also, the EC90 with Zika virus [1] was 10.9 µM; with Zika virus [5], 4.26 µM; in the series with Zika virus [9], 12.3 µM; with Usutu virus [11], 12 µM. Moreover, the CC50 at 21 h in series [2] and in [10] was above 500 µM each time. Moreover, the outcome with Zika virus [3], with Zika virus [4], in the series on Usutu virus [6] and in the series with Usutu virus [8] was Active. For the same molecule, the result with Zika virus [7] was inactive.

Consider `O=C1C[C@H](c2ccc([C@H]3N(c4ccc([N+](=O)[O-])cc4)C(=O)[C@@H]4CCCN43)cc2)O[C@@H]1CO`, for which the EC50 in the series on Zika virus [1] was 3.8 µM; with Zika virus [5] it was 2.36 µM; with Zika virus [9] it was 9.73 µM; in the series on Usutu virus [11], 6.82 µM. For the same molecule, the 90% effect concentration (EC90) with Zika virus [1] is 10.2 µM; with Zika virus [5] it was 4.19 µM; with Zika virus [9], 15.4 µM; in the series on Usutu virus [11] it was 15.2 µM. Also, the CC50 at 21 h in series [2] and in series [10] was above 500 µM in each case. Moreover, the result in the series on Zika virus [3], in the series on Zika virus [4], with Usutu virus [6] and in the series with Usutu virus [8] was Active. Moreover, the outcome in the series on Zika virus [7] was inactive.

These data come from ChEMBL document CHEMBL5325402, “Exploration of novel hexahydropyrrolo[1,2-e]imidazol-1-one derivatives as antiviral agents against ZIKV and USUV” (Eur J Med Chem, 2023).
